Experimental data published in ChEMBL document CHEMBL2385053, “Novel isoquinoline derivatives as antimicrobial agents” (2013).

Tests used:
[1] = system: Fusarium culmorum; assay: Fungicidal activity against Fusarium culmorum CCM 172 at 0.2 mg/disk after 72 hrs by paper disk-agar diffusion method; format: functional
How it was run: (§1)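 Fungi were grown on potato dextrose agar (PDA) for 7 days at 28 °C. Conidia were suspended to ~10⁶/mL in 0.05% Tween 80 in sterile water, and 1 mL was mixed into 15 mL PDA. Four 0.5 cm paper disks (0.2 mg/disk) were placed on the set agar. Controls were vehicle-only disks and benomyl at species-dependent doses. The inhibition zone was read in mm at 72 h as the mean ± SE of three independent experiments.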

[2] = system: Geotrichum candidum; assay: Fungicidal activity against Geotrichum candidum CCM 245 at 0.2 mg/disk after 72 hrs by paper disk-agar diffusion method; format: functional; how it was run: as §1
[3] = system: Trichoderma viride; assay: Fungicidal activity against Trichoderma viride CECT 2423 at 0.2 mg/disk after 72 hrs by paper disk-agar diffusion method; format: functional; how it was run: as §1
[4] = system: Phytophthora citrophthora; assay: Fungicidal activity against Phytophthora citrophthora CECT 2353 at 0.2 mg/disk after 72 hrs by paper disk-agar diffusion method; format: functional; how it was run: as §1
[5] = system: Bacillus cereus; assay: Bactericidal activity against Bacillus cereus CECT 148 at 0.2 mg/disk after 24 hrs by paper disk-agar diffusion method; format: functional
How it was run: (§2)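 Each bacterial strain was taken from a 24-h culture on solid medium, reactivated in Nutrient Broth, and grown a further 24 h at 28 or 37 °C depending on the strain. 1 mL of suspension was mixed with 15 mL Plate Count Agar. Four 0.5 cm paper disks (0.2 mg/disk) were placed on the set agar. Controls were vehicle-only disks and tetracycline. Plates were incubated 24 h, dark, 28 or 37 °C. The inhibition zone was read in mm as the mean ± SE of three independent experiments.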

[6] = system: Salmonella typhi; assay: Bactericidal activity against Salmonella typhi CECT 409 at 0.2 mg/disk after 24 hrs by paper disk-agar diffusion method; format: functional, Salmonella enterica subsp. enterica serovar Typhi
How it was run: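 Paper disk-agar diffusion, run in triplicate. 24-h culture reactivated in nutrient broth and grown a further 24 h at 28 or 37 °C by species. 1 mL suspension mixed into 15 mL plate count agar. Four 0.5 cm disks placed per plate, incubated 24 h in the dark. Inhibition zone (mm) reported as mean ± SE of three independent experiments; vehicle disks as negative control.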

[7] = system: Staphylococcus aureus; assay: Bactericidal activity against Staphylococcus aureus CECT 86 at 0.2 mg/disk after 24 hrs by paper disk-agar diffusion method; format: functional; how it was run: as §2
[8] = system: Escherichia coli; assay: Bactericidal activity against Escherichia coli CECT 100 at 0.2 mg/disk after 24 hrs by paper disk-agar diffusion method; format: functional; how it was run: as §2
[9] = system: Aspergillus parasiticus; assay: Fungicidal activity against Aspergillus parasiticus CECT 2681 at 0.2 mg/disk after 72 hrs by paper disk-agar diffusion method; format: functional; how it was run: as §1
[10] = system: Enterococcus faecalis; assay: Bactericidal activity against Enterococcus faecalis CECT 481 at 0.2 mg/disk after 24 hrs by paper disk-agar diffusion method; format: functional; how it was run: as §2
[11] = system: Escherichia coli; assay: Bactericidal activity against Escherichia coli CECT 405 at 0.2 mg/disk after 24 hrs by paper disk-agar diffusion method; format: functional; how it was run: as §2
[12] = system: Pectobacterium carotovorum; assay: Bactericidal activity against Erwinia carotovora CECT 225 at 0.2 mg/disk after 24 hrs by paper disk-agar diffusion method; format: functional; how it was run: as §2

Row | Structure (SMILES) | inhibition zone (IZ) [1] [mm] | inhibition zone (IZ) [2] [mm] | inhibition zone (IZ) [3] [mm] | inhibition zone (IZ) [4] [mm] | inhibition zone (IZ) [5] [mm] | inhibition zone (IZ) [6] [mm] | inhibition zone (IZ) [7] [mm] | inhibition zone (IZ) [8] [mm] | inhibition zone (IZ) [9] [mm] | inhibition zone (IZ) [10] [mm] | inhibition zone (IZ) [11] [mm] | inhibition zone (IZ) [12] [mm]
1 | CCCCC1c2cc(OC)c(OC)cc2CCN1C (stereo not given) | 5.5 | 0 | 0 | 0 | 6 | 6.25 | 6 | 0 | 0 | 7 | 6 | 6
2 | COc1cc2c(cc1OC)C(CCCCCOC(=O)CCc1ccccc1)N(C)CC2 (stereo not given) | 6.33 | 7.83 | 8 | 6.67 | 10.33 |  | 9.67 | 11.33 | 0 | 8.67 | 8.67 | 10.67
3 | COc1cc2c(cc1OC)C(CCCCCOC(=O)c1ccc(Cl)cc1)N(C)CC2 (stereo not given) | 6.67 | 12.33 | 9 | 10.33 | 13 |  | 12.67 | 13.67 | 0 | 11.67 | 11.5 | 12.67
4 | COC(=O)CCCCC1c2cc(OC)c(OC)cc2CCN1C (stereo not given) |  |  |  |  | 6.33 | 0 | 5.5 | 5.83 |  | 0 | 0 | 0
5 | COC(=O)CCCCC1=[N+](C)CCc2cc(OC)c(OC)cc21 |  |  |  |  | 6.33 | 0 | 0 | 0 |  | 0 | 0 | 5.5
6 | CN(C)[C@@H]1C(O)=C(C(N)=O)C(=O)[C@@]2(O)C(O)=C3C(=O)c4c(O)cccc4[C@@](C)(O)[C@H]3C[C@@H]12 [TETRACYCLINE] |  |  |  |  | 23.33 | 24.33 | 27 | 25.67 |  | 31.17 | 25.67 | 34.67
7 | COc1cc2c(cc1OC)C(CCCCCOC(=O)NCCc1ccccc1)N(C)CC2 (stereo not given) | 0 | 7.67 | 0 | 0 | 10.17 | 13.5 | 14 | 10.67 | 0 | 13.67 | 14 | 11
8 | COc1ccc(C(=O)OCCCCCC2c3cc(OC)c(OC)cc3CCN2C)cc1 (stereo not given) | 5.5 | 7.33 | 5.5 | 0 | 10.33 |  | 11.33 | 10.83 | 0 | 11.33 | 11.33 | 10.33
9 | COc1cc2c(cc1OC)C(CCCCCOC(=O)CCc1ccc(Cl)cc1)N(C)CC2 (stereo not given) | 9.5 | 8.5 | 9 | 8.5 | 11 | 8.17 | 8.67 | 8.67 | 0 | 8.33 | 9.17 | 11
10 | COc1ccc(CCNC(=O)OCCCCCC2c3cc(OC)c(OC)cc3CCN2C)cc1 (stereo not given) | 0 | 7 | 0 | 0 | 12 |  | 9 | 10.67 | 0 | 11 | 13.33 | 17
11 | COc1cc2c(cc1OC)C(CCCCCOC(=O)c1ccccc1)N(C)CC2 (stereo not given) | 7 | 6.75 | 7.25 | 0 | 10.83 | 9.67 | 10.67 | 11 | 0 | 9.83 | 9.83 | 12.17
12 | CCCCC1=[N+](C)CCc2cc(OC)c(OC)cc21 |  |  |  |  | 7 | 6.75 | 7 | 0 |  | 7 | 7 | 7
